These compounds were tested against T1, fucolectin-related protein (FRP) (Streptococcus pneumoniae, UniProt A0A0H2US34) (assay: enzyme-linked lectinosorbent inhibition assay). Conditions: TBS-T pH 7.35, 20 °C; no metal needed; ratio from amounts giving 50% inhibition.
T1 sequence (A0A0H2US34 1-1038): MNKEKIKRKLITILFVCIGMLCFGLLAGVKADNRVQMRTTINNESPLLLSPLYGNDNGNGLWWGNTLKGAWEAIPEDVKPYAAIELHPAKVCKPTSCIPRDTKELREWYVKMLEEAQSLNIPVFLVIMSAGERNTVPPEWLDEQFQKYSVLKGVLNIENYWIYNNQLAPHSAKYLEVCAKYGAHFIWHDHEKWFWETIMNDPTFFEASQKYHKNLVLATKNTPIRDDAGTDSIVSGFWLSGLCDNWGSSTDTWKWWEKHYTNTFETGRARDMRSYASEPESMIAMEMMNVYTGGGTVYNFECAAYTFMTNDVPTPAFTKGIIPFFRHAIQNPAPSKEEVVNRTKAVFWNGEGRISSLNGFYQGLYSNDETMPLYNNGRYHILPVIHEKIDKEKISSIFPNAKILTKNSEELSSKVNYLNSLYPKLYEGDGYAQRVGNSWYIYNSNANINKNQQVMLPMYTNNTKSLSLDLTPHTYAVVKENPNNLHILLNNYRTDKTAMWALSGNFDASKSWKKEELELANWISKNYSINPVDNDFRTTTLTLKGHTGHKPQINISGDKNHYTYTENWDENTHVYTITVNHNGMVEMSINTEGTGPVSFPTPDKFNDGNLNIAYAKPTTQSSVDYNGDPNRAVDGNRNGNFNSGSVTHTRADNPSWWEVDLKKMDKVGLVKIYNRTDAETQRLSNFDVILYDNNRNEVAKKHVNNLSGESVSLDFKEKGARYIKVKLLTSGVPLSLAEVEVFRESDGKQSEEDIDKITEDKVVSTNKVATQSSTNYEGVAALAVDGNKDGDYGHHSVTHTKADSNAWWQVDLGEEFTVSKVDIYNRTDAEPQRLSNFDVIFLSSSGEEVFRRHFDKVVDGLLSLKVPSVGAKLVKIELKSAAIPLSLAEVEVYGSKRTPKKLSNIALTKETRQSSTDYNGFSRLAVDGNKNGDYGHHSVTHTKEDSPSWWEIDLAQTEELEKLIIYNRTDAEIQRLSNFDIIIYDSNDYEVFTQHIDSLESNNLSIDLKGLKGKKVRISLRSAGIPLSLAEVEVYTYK
Format: binding
Outline: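 Recombinant SP2159 FRP expressed in E. coli and biotinylated. Wells coated at 4 °C with 10 μg human ovarian cyst phenol-insoluble glycoprotein bearing H Fucα1→2Gal and Fucα1→3/4GlcNAc glycotopes. Twofold serially diluted saccharide was mixed with an equal volume of fixed FRP for 1 h at 20 °C. TBS-T served as diluent and wash. The nmole/well giving 50% inhibition versus no inhibitor was read from the inhibition curve.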

| SMILES | Molar Relative Potency / LFuc as 1.0 |
| --- | --- |
| CO[C@@H]1O[C@@H](C)[C@@H](O)[C@@H](O)[C@@H]1O [compound 5, Methyl-α-LFuc] | 4.4 relative to LFuc = 1.0 |
| CO[C@H]1O[C@@H](C)[C@@H](O)[C@@H](O)[C@@H]1O [compound 3, Methyl-β-LFuc] | 21.9 relative to LFuc = 1.0 |
| OC1OC[C@@H](O)[C@@H](O)[C@@H]1O (stereo partly drawn) [compound 10, DAra] | 0.09 relative to LFuc = 1.0 |
| OC[C@@H]1OC(O)[C@@H](O)[C@H](O)[C@@H]1O (stereo partly drawn) [compound 6, LGal] | 4.4 relative to LFuc = 1.0 |
| C[C@@H]1O[C@H](Oc2ccc([N+](=O)[O-])cc2)[C@@H](O)[C@H](O)[C@@H]1O [compound 1, p-Nitrophenyl-β-LFuc] | 69.1 relative to LFuc = 1.0 |
| C[C@@H]1O[C@@H](Oc2ccc([N+](=O)[O-])cc2)[C@@H](O)[C@H](O)[C@@H]1O [compound 2, p-Nitrophenyl-α-LFuc] | 34.5 relative to LFuc = 1.0 |
| CC(=O)N[C@H]1[C@H](O[C@H]2[C@@H](O)[C@@H](CO)O[C@@H](O[C@H]3[C@H](O)[C@@H](O)C(O)O[C@@H]3CO)[C@@H]2O)O[C@H](CO)[C@@H](O[C@@H]2O[C@@H](C)[C@@H](O)[C@@H](O)[C@@H]2O)[C@@H]1O[C@@H]1O[C@H](CO)[C@H](O)[C@H](O)[C@H]1O[C@@H]1O[C@@H](C)[C@@H](O)[C@@H](O)[C@@H]1O (stereo partly drawn) [compound 7, LFucα1→2Galβ1→3[LFucα1→4]GlcNAcβ1→3Gal β1→4Glc] | 1.8 relative to LFuc = 1.0 |
| C[C@@H]1O[C@@H](O[C@H]2C(O)O[C@H](CO)[C@H](O)[C@@H]2O)[C@@H](O)[C@H](O)[C@@H]1O (stereo partly drawn) [compound 9, LFucα1→2Gal] | 0.7 relative to LFuc = 1.0 |
| C[C@@H]1O[C@@H](O[C@H]2[C@H](O[C@H]3[C@H](O[C@@H]4O[C@@H](C)[C@@H](O)[C@@H](O)[C@@H]4O)[C@@H](O)C(O)O[C@@H]3CO)O[C@H](CO)[C@H](O)[C@@H]2O)[C@@H](O)[C@H](O)[C@@H]1O (stereo partly drawn) [compound 4, LFucα1→2Galβ1→4[LFucα1→3]Glc] | 5.7 relative to LFuc = 1.0 |

Reference: article PMC5991896 (Biochimie Open, 2017)
